Read-outs that look alike come from different tables or passages of the source. Blank lines part the entries; values can stand above or below the compound they belong to.
Experiments:
cytochrome P450 (CYP) = conditions: cited from earlier work
[1] = type: in vivo, healthy Korean male volunteers; conditions: for Pharmacokinetic effect on the co-administered drug: steady-state gemigliptin 50 mg, single-dose glimepiride 4 mg
Method in brief: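 Randomized open-label crossover. Oral gemigliptin 50 mg once daily for 6 days with glimepiride 4 mg co-administered on day 7, versus single glimepiride 4 mg. Heparinized plasma was sampled to 24 h (days 6–7 at 0–14 h, day 8 at 0 h). LC–MS/MS; LLOQ 0.5 ng/mL gemigliptin, 1 ng/mL glimepiride. Non-compartmental AUC by linear-up/log-down trapezoidal method. Log-transformed GMRs with 90 % CI from mixed-effects ANOVA.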

[2] = cited from earlier work
Tolerability assessments = type: in vivo, healthy Korean male volunteers
Method in brief: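 Subjects receiving more than one dose were included. Medical staff monitored adverse events after dosing. Vital signs were taken seated after ≥5 min rest. 12-lead ECG was recorded before blood sampling. Physical examinations were done, and hematology, biochemistry and urinalysis were drawn after >8 h fasting. Investigators judged abnormal findings for clinical significance and relation to study drug.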

[3] = stated as known, no reference given; cited from earlier work
[4] = cited from earlier work; for t max: oral
[5] = cited from earlier work; remark: listed apart in the source
[6] = single ascending-dose study, healthy volunteers, 50–400 mg
[7] = another study, subjects all Caucasian
[8] = single-dose 4 mg, healthy volunteers, ref Malerczyk et al. [20]
[9] = glimepiride 4 mg + gemigliptin 50 mg, day 7
[10] = glimepiride 4 mg single dose only
[11] = plasma, glimepiride 4 mg single dose only

Compound: N[C@@H](CC(=O)N1CCc2c(nc(C(F)(F)F)nc2C(F)(F)F)C1)CN1CC(F)(F)CCC1=O [Gemigliptin]
inhibitory or induction potential (cytochrome P450 (CYP); gemigliptin and its metabolites, preclinical studies, ref Gemigliptin IB version 6.0, September 2012): very low
major metabolic route (cytochrome P450 (CYP); preclinical studies, ref Gemigliptin IB version 6.0, September 2012): via cytochrome P450 (CYP) 3A4
effects on cytochromes (cytochrome P450 (CYP); stated as known, no reference given): no significant effects on cytochromes
t max ([1]; male, human, plasma, oral, 50 mg, t max,ss, median (min–max), plasma, day 6, gemigliptin 50 mg once daily only): 1.5 h
AUC ([1]; male, human, plasma, po, 50 mg): 798 ng·h/mL
Cmax ([1]; male, human, plasma, po, 50 mg, C max,ss, mean (SD), plasma, day 6, gemigliptin 50 mg once daily only, oral): 80.2 ng/mL
Pharmacokinetic effect on the co-administered drug [1]: nor did gemigliptin affect the pharmacokinetics of single-dose glimepiride
half-life ([2]; day 1 of a previous study using 24 h sampling): 7.4 to 9.3 h
accumulation ([2]; previous multiple-dose study): accumulation was reported
half-life ([2]; previous multiple-dose study): approximately 17 h
half-life ([2]; previously reported by multiple-dose studies, sampling ≤72 h after the last dose): 16.6 to 20.1 h
mean t ½ [2, 6]: 16.7 to 21.3 h
t max [2, 6]: 0.5 to 5.1 h
Adverse events during dosing (events and participants) (Tolerability assessments; repeated gemigliptin dosing, 50 mg/day, 23 participants): six AEs occurred in four participants
Adverse events considered possibly related to the study drug (Tolerability assessments; rhinorrhea, constipation, and headache): three AEs in three participants were considered possibly related to the study drug
protein binding [3]: no strong protein-binding characteristics

Compound: CCC1=C(C)CN(C(=O)NCCc2ccc(S(=O)(=O)NC(=O)N[C@H]3CC[C@H](C)CC3)cc2)C1=O [Glimepiride]
accumulation ([4]; after multiple dosing): without accumulation
oral absorption ([4]; after oral administration): completely absorbed
AUClast (geometric mean) [4, 7]: 8,753 ng · h/mL
geometric C max mean [4, 7]: 1,084 ng/mL
half-life [4]: < 5 h
accumulation ([4]; multiple doses, 1 day vs 7 days, T2DM patients): does not accumulate
t max ([4]; T2DM patients): 2.4 to 3.75 h
t max ([4]; healthy volunteers): 0.7 to 2.8 h
mean AUC [4, 8]: 1,297 μg/L · h
mean C max [4, 8]: 307.8 ng/mL
t max, median (min–max) [1, 9]: 3.0 (2.0–5.0) h
t max, median (min–max) [1, 10]: 4.0 (2.0–5.0) h
Pharmacokinetic effect on the co-administered drug [1]: no pharmacokinetic effects on steady-state gemigliptin

t max, median (min–max) [1, 9]: 4.0 (3.0–6.0) h
t max, median (min–max) [1, 10]: 4.0 (3.0–6.0) h
AUClast, mean (SD) [1, 11]: 189.88 (52.77) ng · h/mL
C max, mean (SD) [1, 11]: 28.26 (8.40) ng/mL
Compound: CCC1=C(C)CN(C(=O)NCCc2ccc(S(=O)(=O)NC(=O)NC3CCC(CO)CC3)cc2)C1=O (stereo not drawn) [M1]

Compound: OC(Cn1cncn1)(Cn1cncn1)c1ccc(F)cc1F [fluconazole]
effect on plasma concentrations of glimepiride [5]: increase plasma concentrations of glimepiride

Compound: CC#CCn1c(N2CCC[C@@H](N)C2)nc2c1c(=O)n(Cc1nc(C)c3ccccc3n1)c(=O)n2C [linagliptin]
pharmacokinetics on coadministration of linagliptin and glyburide ([5]; linagliptin 5 mg/day × 6 days, glyburide single-dose 1.75 mg): not affected

Compound: N[C@@H](CC(=O)N1CCn2c(nnc2C(F)(F)F)C1)Cc1cc(F)c(F)cc1F [sitagliptin]
effect on the pharmacokinetics of glyburide [5]: does not affect the pharmacokinetics of glyburide
